Source: ChEMBL document CHEMBL1156036, “A class of novel N-(3S-1,2,3,4-tetrahydroisoquinoline-3-carbonyl)-L-amino acid derivatives: their synthesis, anti-thrombotic activity evaluation, and 3D QSAR analysis” (Eur J Med Chem, 2009)
Square brackets hold non-standard residues; d marks the D form. Peptide text beside a SMILES is read from it. Tic = O=C(O)[C@@H]1Cc2ccccc2CN1

Experiments:
Type in all cases: functional
[1] = Antiplatelet aggregatory activity in pig […] assessed as inhibition of ADP-induced platelet aggregation; conditions: Sus scrofa
Outline: (§1)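 Pig blood spun 1000g 10 min for platelet-rich plasma, then 1500g 10 min for platelet-poor plasma; platelets adjusted to 2×10^8/ml with autologous PPP. Test agent in NS (final 100 to 0.001 μM) added to 0.5 ml plasma, then inducer in NS: PAF 0.1 μM, ADP 10 μM, AA 350 μM or thrombin 0.1 U/ml (final). Optical aggregometry, 37 °C, 5 min, six tubes.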

[2] = tested on: Rattus norvegicus; assay: Antithrombotic activity in Wistar rat assessed as reduction of wet thrombus weight at 5 umol/kg, iv after 15 mins
Outline: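 Male Wistar rats, 250-300 g, given agent dissolved in NS (kept on ice) intravenously; Aspirin 15 μmol/kg as reference, NS as vehicle. Pentobarbital sodium 80.0 mg/kg i.p. Arteriovenous shunt from right carotid artery to left jugular vein via polyethylene tube containing a thread; blood flowed 15 min; wet thrombus weighed, n = 12, mean ± SD.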

[3] = tested on: Rattus norvegicus; assay: Antithrombotic activity in Wistar rat assessed as reduction of wet thrombus weight at 0.2 umol/kg, po after 15 mins
Outline: (§2)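 Oral dosing of male Wistar rats at 5, 1 or 0.2 μmol/kg in NS, or NS (0.6 ml) alone. Pentobarbital sodium 80.0 mg/kg ip; 30 min later vessels exposed. Weighed 6-cm thread in heparin-filled (50 IU/ml in NS) polyethylene tube linking carotid artery to jugular vein; 15 min flow; wet thrombus weight recorded, n = 12.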

[4] = tested on: Rattus norvegicus; assay: Antithrombotic activity in Wistar rat assessed as reduction of wet thrombus weight at 5 umol/kg, po after 15 mins; outline: as §2
[5] = Antiplatelet aggregatory activity in pig […] assessed as inhibition of platelet-activating factor-induced platelet aggregation; conditions: Sus scrofa; outline: as §1
[6] = Antiplatelet aggregatory activity in pig […] assessed as inhibition of arachidonic acid-induced platelet aggregation; conditions: Sus scrofa; outline: as §1
[7] = Antiplatelet aggregatory activity in pig […] assessed as inhibition of thrombin-induced platelet aggregation; conditions: Sus scrofa; outline: as §1
[8] = organism: Rattus norvegicus; assay: Ratio of compound antithrombotic potency to aspirin antithrombotic potency in Wistar rat assessed as reduction of wet thrombus weight
[9] = tested on: Rattus norvegicus; assay: Antithrombotic activity in Wistar rat assessed as reduction of wet thrombus weight at 1 umol/kg, po after 15 mins; outline: as §2

IC50 [1]: 124 nM | IC50 [5]: 1340 nM | IC50 [6]: 361 nM | IC50 [7]: 496 nM
SMILES: N=C(N)NCCC[C@H](NC(=O)[C@@H]1Cc2ccccc2CN1)C(=O)O (H-[Tic]-Arg-OH)
Activity [2]: 18.73 mg | Activity [3]: 29.11 mg | Activity [4]: 19.01 mg | Ratio [8]: >30 | Activity [9]: 24.38 mg
